46 compounds from ChEMBL document CHEMBL1123469, “Synthesis and activity of 6-aryl-3-(hydroxypolymethyleneamino)pyridazines in animal models of epilepsy” (1986) can be followed below.

Broadly, the ED50 is the dose at which the effect has come halfway, by size or by number of responders.

Common to all, as to type: functional
Test [1] has as its system Mus musculus. Put plainly: Evaluated for the sedative property by the rotarod test at 100 mg/kg. A digest of the protocol:
(§1)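 Motor coordination was tested on the rotorod in groups of 10 female Swiss CD1 mice (18-23 g). Drug or vehicle was given orally, test compounds in dilute HCl (pH 3), 60 min before testing.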
(In general: The rotarod test checks motor coordination on a turning rod.)

In test [2] the test system is Mus musculus. The test is described as follows: Evaluated for Bicuculline-induced seizures (anticonvulsant activity) when administered at 100 mg/kg orally in mice. The conditions noted are these: route oral. A digest of the protocol:
(§2)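 Female Swiss CD1 mice (18-23 g) were dosed orally at 20 mL/kg, test compounds in dilute HCl (pH 3) and references in gum tragacanth. Protection against bicuculline- or pentylenetetrazole-induced clonic/tonic seizures and lethality was scored.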

Test [3] deals with Mus musculus. The test is described as follows: Evaluated for Bicuculline-induced lethality (anticonvulsant activity) when administered 100 mg/kg orally in mice. The note with it: route oral. In outline:
(§3)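 Female Swiss albino CD1 mice (18-23 g), oral dosing (20 mL/kg); test compounds dissolved in dilute HCl (pH 3), reference drugs suspended in 5% gum tragacanth. Bicuculline challenge, scoring protection from seizures and from lethality. […] Weakly active agents reported as percent protected at the stated dose.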

The test system of test [4] is Mus musculus. The test is described as follows: Anticonvulsant activity when administered 100 mg/kg orally in mice Maximal electroshock (MES). The conditions noted are these: route oral. In outline:
(§4)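 Female Swiss CD1 mice (18-23 g), groups of 10, were dosed orally at 20 mL/kg. Test compounds were given in dilute HCl (pH 3) and references in 5% gum tragacanth, 60 min before a 60-V alternating current for 0.3 s through corneal electrodes. Protection meant abolition of the hindlimb tonic extensor component.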

The test system of test [5] is Mus musculus. The test is described as follows: Evaluated for Bicuculline-induced lethality (anticonvulsant activity) when administered orally in mice. The conditions noted are these: po. A digest of the protocol:
as §3

For test [6], the species on record is Mus musculus. The test is described as follows: Sedative property by the rotarod test. In outline: as §1
Test [7] concerns Mus musculus. The test is described as follows: Evaluated for anticonvulsant activity when administered orally in mice by Maximal electroshock (MES). The conditions noted are these: po. In outline: as §4
(The maximal electroshock test induces tonic seizures with an electrical stimulus.)

The subject of test [8] is Mus musculus. Put plainly: Evaluated for Bicuculline-induced seizures (anticonvulsant activity) when administered orally in mice. The note with it: po. In outline: as §2
The subject of test [9] is Mus musculus. The test is described as follows: Anticonvulsant activity in tonic seizures when administered orally in mice. The note with it: po.
For test [10], the species on record is Rattus norvegicus. The test is described as follows: Antagonist activity to generalized seizures kindled amygdaloid seizures in rats. In outline: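 Male Sprague-Dawley rats (200-500 g), groups of 10, carried platinum electrodes in the right basolateral amygdala. They counted as kindled after stage-5 seizures on 3 consecutive days at 30-90 μA. A control stimulation was followed by an oral dose (5 mL/kg) and restimulation 1 h later. After-discharge duration and Racine seizure stage were compared with vehicle.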

Test [11] concerns Mus musculus. Put plainly: Anticonvulsant activity in Clonic seizures when administered orally in mice. The conditions noted are these: po. A digest of the protocol: as §2
The species named for test [12] is Mus musculus. Put plainly: Sedative properties by the rotarod test. In outline: as §1
Test [13] is filed under the species Papio hamadryas. Put plainly: Antagonist activity to generalized seizures Photically induced seizures in senegalese Papio papio baboons. A digest of the protocol:
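Naturally photosensitive baboons of both sexes (4-7 kg) were dosed orally, test compounds in dilute HCl (pH 3) and references in 5% gum tragacanth, at 4 mL/kg. They were photically stimulated at hourly intervals afterwards, and the myoclonic response was graded after Killam. Threshold active dose is the first dose that protected at least two of four animals for at least 2 h.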

For `Clc1ccccc1-c1ccc(N2CCC3(CC2)OCCO3)nn1`, the results for the Protected in test [1], in test [2] and in test [3] were 0%, 40% and 30%, respectively.
`N#Cc1cccc(-c2ccc(N3CCC(O)CC3)nn2)c1`: the figures for the Protected in [1], in test [2] and in test [4] were 0%, 10% and 33%, respectively.
For `O=[N+]([O-])c1ccccc1-c1ccc(N2CCC(O)CC2)nn1`, in test [5], the ED50 was 57 mg/kg. For the same compound, in [1], the Protected came out at 0%.
Turning to `CNC(=O)OC1CCN(c2ccc(-c3ccccc3Cl)nn2)CC1`, the 50% effective dose (ED50) in test [5] stood at 9 mg/kg; in [6], 37 mg/kg.
On to `OC1CCN(c2ccc(-c3ccc(Cl)c(Cl)c3)nn2)CC1`, for which the Protected in [1] was determined as 100%; in test [2] it was 0%; in test [3], 20%; in [4] it was 25%.
In the case of `O=[N+]([O-])c1cccc(-c2ccc(N3CCC(O)CC3)nn2)c1`, the Protected is 30% in test [1], 0% in test [2] and 20% in test [3]. The ED50 in test [7] came out at 79 mg/kg.
`Cc1ccccc1-c1ccc(N2CCC(O)CC2)nn1`: the ED50 in test [5] came to 60 mg/kg; in test [8], 40 mg/kg; in test [7], 30 mg/kg.
`COc1ccc(-c2ccc(N3CCC(O)CC3)nn2)cc1`: the Protected in test [1] is 0%; in test [2], 20%; in test [4], 50%.
On to `OC1CCN(c2ccc(-c3ccccc3)nn2)CC1`, for which the ED50 in test [5] is 41 mg/kg. This compound had a Protected in test [1] of 0%.
Turning to `CCCC(=O)OC1CCN(c2ccc(-c3ccccc3Cl)nn2)CC1`, the 50% effect level in [5] (ED50) was put at a dose of 30 mg/kg. Also, in [1], the Protected is 0%.
Turning to `Cc1cccc(-c2ccc(N3CCC(O)CC3)nn2)c1`, the ED50 in test [5] was found to be 50 mg/kg; in test [7], 36 mg/kg. Further, the Protected in [1] is 0%; in test [2], 30%.
Take `CCCCNC(=O)OC1CCN(c2ccc(-c3ccc(Cl)cc3)nn2)CC1`: the Protected in test [1], in test [2] and in [4] was 0% in each case.
As to `C/N=C(\S)OC1CCN(c2ccc(-c3ccccc3Cl)nn2)CC1`, the ED50 in test [5] stood at 20 mg/kg; in test [8] it was 20 mg/kg; in [7], 35 mg/kg.
`CCCCNC(=O)OC1CCN(c2ccc(-c3ccccc3Cl)nn2)CC1`: the results for the Protected in test [1], in test [2] and in test [4] were 0%, 0% and 20%, respectively.
Regarding `OC1CCN(c2ccc(-c3cccs3)nn2)CC1`, the Protected in [1], in test [2] and in test [4] was 0% in each case.
In the case of `OC1CCN(c2ccc(-c3ccccc3F)nn2)CC1`, the 50% effect level in [5] (ED50) was put at a dose of 34 mg/kg. Further, the Protected in [1] came to 0%.
As for `CCC(=O)OC1CCN(c2ccc(-c3ccc(Cl)cc3Cl)nn2)CC1`, the ED50 in [5] came out at 13 mg/kg; in [6], 71 mg/kg; in test [8] it was 16 mg/kg; in test [7], 50 mg/kg.
As to `OC1CCN(c2ccc(-c3ccc(Cl)cc3)nn2)CC1`, the Protected came out at 40% in [1], 0% in test [2] and 70% in [3]. The compound also showed a 50% effective dose (ED50) in test [7] of 29 mg/kg.
As to `CNC(=O)OC1CCN(c2ccc(-c3ccc(Cl)cc3)nn2)CC1`, the Protected in test [1] is 0%; in test [2], 20%; in test [4], 20%.
As for `CC(=O)OC1CCN(c2ccc(-c3ccc(Cl)cc3Cl)nn2)CC1`, the ED50 in test [5] was 8.3 mg/kg; in test [6], 70 mg/kg; in test [8], 9.8 mg/kg; in [7], 14 mg/kg.
Regarding `O=C(Nc1cccc(Cl)c1)OC1CCN(c2ccc(-c3ccccc3Cl)nn2)CC1`, the Protected in [1] is 0%; in [2] it was 0%; in test [4] it was 35%.
`O=C(OC1CCN(c2ccc(-c3ccccc3Cl)nn2)CC1)C1CC1`: the ED50 in test [5] stood at 71 mg/kg. Also, the Protected in [1] turned out to be 0%; in test [4], 60%.
Regarding `CNC(=O)OC1CCN(c2ccc(-c3ccc(F)cc3)nn2)CC1`, the Protected in test [1] is recorded as 20%; in test [2], 40%; in test [3], 30%. This compound also yielded an ED50 in test [7] of 40 mg/kg.
Take `O=COC1CCN(c2ccc(-c3ccc(Cl)cc3Cl)nn2)CC1`: the ED50 in [6] worked out at 69 mg/kg; in [7], 24 mg/kg. Besides, the Protected in test [2] turned out to be 50%.
Consider `O=C1CCN(c2ccc(-c3ccccc3Cl)nn2)CC1`, for which the ED50 in [5] amounted to 25 mg/kg. In test [1], this compound returned a Protected of 40%.
On to `OC1CCN(c2ccc(-c3ccc(Cl)s3)nn2)CC1`, for which the Protected in test [1] is 0%; in test [2] it was 50%; in test [4] it was 30%.
Turning to `OC1CCCN(c2ccc(-c3ccccc3Cl)nn2)C1` (configuration not stated), the Protected in test [1] turned out to be 0%; in [2], 0%; in test [4], 15%.
With `CNC(=O)OC1CCN(c2ccc(-c3ccc(Cl)cc3Cl)nn2)CC1`, the ED50 in [5] is 1.4 mg/kg; in test [6], 20 mg/kg; in [8], 1.4 mg/kg; in [7], 5.5 mg/kg.
Turning to `OC1CCN(c2ccc(-c3ccsc3)nn2)CC1`, the Protected in test [1] is on record as 0%; in test [2] it was 10%; in [3] it was 20%; in [4] it was 80%.
Take `O=C(OC1CCN(c2ccc(-c3ccccc3Cl)nn2)CC1)c1ccc(Cl)cc1`: the Protected in [1], in [2] and in test [4] was 0% throughout.
With `CNC(=O)OC1CCN(c2ccc(-c3ccc(Cl)c(Cl)c3)nn2)CC1`, the Protected in test [1] was determined as 0%; in test [2], 0%; in test [4] it was 50%.
`OC1CCN(c2ccc(-c3ccc(F)cc3)nn2)CC1`: the Protected is reported as 50% in [1] and 10% in [2].
In the case of `O=[N+]([O-])c1ccc(-c2ccc(N3CCC(O)CC3)nn2)cc1`, the ED50 in [5] amounted to 57 mg/kg; in test [8], 54 mg/kg. The Protected in test [4] was determined as 40%.
Regarding `Cc1cc(Cl)ccc1-c1ccc(N2CCC(O)CC2)nn1`, the ED50 in test [5] is 10 mg/kg; in [6], 64 mg/kg; in test [8] it was 10 mg/kg; in test [7], 10 mg/kg.
For the compound `CNC(=O)OC1CCN(c2ccc(-c3cccc(Cl)c3)nn2)CC1`, the Protected in [1] came out at 0%; in test [2], 10%; in test [3], 0%; in [4], 40%.
With `CC(C)(C)C(=O)OC1CCN(c2ccc(-c3ccccc3Cl)nn2)CC1`, the Protected in test [1], in test [2] and in test [4] was 0% in each case.
Regarding `OC1CCN(c2ccc(-c3cccc(Cl)c3)nn2)CC1`, the Protected is given as 40% in test [1], 10% in test [2] and 40% in [3].
In the case of `CNC(=O)OC1CCN(c2ccc(-c3cccs3)nn2)CC1`, the Protected is 10% in test [1], 0% in [2], 20% in test [3] and 10% in test [4].
Take `Cc1ccc(-c2ccc(N3CCC(O)CC3)nn2)c(Cl)c1`: the ED50 in test [5] is 16 mg/kg; in [6], 48 mg/kg; in [8], 17 mg/kg; in test [7] it was 21 mg/kg.
The matching figures for `CCCC(=O)OC1CCN(c2ccc(-c3ccc(Cl)cc3Cl)nn2)CC1`: 30 mg/kg, 30 mg/kg, 31 mg/kg and 50 mg/kg.
For the compound `CN(C)C(=O)OC1CCN(c2ccc(-c3ccccc3Cl)nn2)CC1`, the figures for the ED50 in [5] and in test [6] were 1.1 mg/kg and 8.4 mg/kg, respectively.
Consider `OC1CCN(c2ccc(-c3cccc(C(F)(F)F)c3)nn2)CC1`, for which the Protected stood at 50% in test [1] and 0% in test [2].
Regarding `OC1CCN(c2ccc(-c3cccc4ccccc34)nn2)CC1`, the values for the Protected in test [1], in [2] and in [3] were 0%, 40% and 0%, respectively.
Regarding `Cc1ccc(-c2ccc(N3CCC(O)CC3)nn2)cc1`, the Protected in test [1] came out at 0%; in [2], 0%; in test [3], 50%. This compound gave an ED50 in test [7] of 73 mg/kg.
`OC1CCN(c2ccc(-c3ccccc3Cl)nn2)C1` (configuration not stated): the Protected in test [1] is reported as 0%; in test [2], 40%; in [4] it was 30%.
As for `OC1CCN(c2ccc(-c3ccccc3Cl)nn2)CC1` [LODAXAPRINE], the ED50 in test [5] amounted to 34 mg/kg; in test [9], 29 mg/kg; in [11] it was 77 mg/kg; in [12] it was 138 mg/kg. The Threshold active dose in [10] was found to be 20 mg/kg; in [13], 40 mg/kg.
